The conditions of series [1]: list of hypothermia‐inducing TRPV1 antagonists; cited from earlier work.
For series [2], the system named is TRPV1. Conditions: cited from earlier work.
Series [3] has as its system rats. The conditions noted are these: cited from earlier work.
Series [4] deals with T1, rat TRPV1 channels (Rattus norvegicus, UniProt O35433). Description: ^45Ca^2+ uptake assay with scintillation counter, CHO cells expressing rat TRPV1. It is filed as cell-based. Conditions: pH 5.0. In a few lines:
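CHO cells stably expressing rat TRPV1 were seeded 2 days before the assay (20,000 cells/well). Cells were exposed for 2 min at room temperature to test compound (200 pmol L⁻¹ to 4 μmol L⁻¹) with capsaicin (500 nmol L⁻¹) in HBSS pH 7.4 with BSA and HEPES, or with compound in MES buffer pH 5.0 with 30 mmol L⁻¹ HEPES. ⁴⁵Ca²⁺ (10 μCi mL⁻¹ final) was added for 2 min, cells were washed, and uptake was measured by scintillation counting.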

Series [5] deals with Trpv1 ^+/+ mice. The series can be described thus: Abdominal T b in Trpv1 +/+ mice, telemetry, i.g. gavage. It is filed as in vivo, mouse. The conditions noted are these: 30 mg kg^−1 i.g., at 140 minutes.
Series [6] has as its system Trpv1 ^−/− mice. Description: Abdominal T b in Trpv1 −/− mice, telemetry, i.g. gavage. Conditions: 30 mg kg^−1 i.g. It is filed as in vivo, mouse.
The test system of series [7] is Trpv1 ^+/+ mice. Description: Abdominal T b in Trpv1 +/+ mice, telemetry, i.p. catheter. In kind it is in vivo, mouse. The conditions noted are these: 10 mg kg^−1 i.p. In outline:
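Mice of both sexes (18‐27 g) were habituated to wire‐mesh confiners for 8 days. Under ketamine‐xylazine they were implanted intraperitoneally with a telemetry transmitter and a saline‐filled catheter, and tested 3‐6 days later. Test compound (0.75 mg mL⁻¹ in saline with 5% Tween‐80, warmed to 37°C) was given as a 10 mg kg⁻¹ bolus (~13 mL kg⁻¹) via the catheter, versus vehicle. Abdominal T_b was analysed by 2‐way ANOVA with Fisher's LSD.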

Series [8] relates to Trpv1 ^−/− mice. The series can be described thus: Abdominal T b in Trpv1 −/− mice, telemetry, i.p. catheter. It is filed as in vivo, mouse. The conditions noted are these: 10 mg kg^−1 i.p.
Series [9] has as its system TRPV1. The conditions noted are these: cited from earlier work; for effect on TRPV1 activation by protons in vitro: ref Lehto et al 16.
Series [10] has as its target T1, rat TRPV1 channels. Conditions: cited from earlier work.
Another series concerns the target human TRPV1 channels (Homo sapiens, UniProt Q8NER1). The conditions noted are these: cited from earlier work.
For a further series, the target named is corneal TRPV1 channels (Rattus norvegicus, UniProt O35433). Description: Eye‐wiping test after intra‐abdominal RTX desensitization. In kind it is in vivo. Conditions: rats desensitized with RTX 20 μg kg^−1 i.p. In outline: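 This test was done 6‐16 days after i.p. RTX (20 μg kg⁻¹) or vehicle pre‐treatment of rats. Counts were compared between desensitized and sham‐desensitized rats by […] 2‐tailed Student's t test.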

The test system of another series is humans. The conditions noted are these: clinical trial in humans; cited from earlier work.
In series [11] the test system is rats. Conditions: rat models of inflammatory pain and heat hyperalgesia; cited from earlier work.

These results are taken from article PMC6032921 (Acta Physiologica (Oxford, England), 2018).

Some results are limits rather than exact numbers.

T1 sequence (O35433 whole entry): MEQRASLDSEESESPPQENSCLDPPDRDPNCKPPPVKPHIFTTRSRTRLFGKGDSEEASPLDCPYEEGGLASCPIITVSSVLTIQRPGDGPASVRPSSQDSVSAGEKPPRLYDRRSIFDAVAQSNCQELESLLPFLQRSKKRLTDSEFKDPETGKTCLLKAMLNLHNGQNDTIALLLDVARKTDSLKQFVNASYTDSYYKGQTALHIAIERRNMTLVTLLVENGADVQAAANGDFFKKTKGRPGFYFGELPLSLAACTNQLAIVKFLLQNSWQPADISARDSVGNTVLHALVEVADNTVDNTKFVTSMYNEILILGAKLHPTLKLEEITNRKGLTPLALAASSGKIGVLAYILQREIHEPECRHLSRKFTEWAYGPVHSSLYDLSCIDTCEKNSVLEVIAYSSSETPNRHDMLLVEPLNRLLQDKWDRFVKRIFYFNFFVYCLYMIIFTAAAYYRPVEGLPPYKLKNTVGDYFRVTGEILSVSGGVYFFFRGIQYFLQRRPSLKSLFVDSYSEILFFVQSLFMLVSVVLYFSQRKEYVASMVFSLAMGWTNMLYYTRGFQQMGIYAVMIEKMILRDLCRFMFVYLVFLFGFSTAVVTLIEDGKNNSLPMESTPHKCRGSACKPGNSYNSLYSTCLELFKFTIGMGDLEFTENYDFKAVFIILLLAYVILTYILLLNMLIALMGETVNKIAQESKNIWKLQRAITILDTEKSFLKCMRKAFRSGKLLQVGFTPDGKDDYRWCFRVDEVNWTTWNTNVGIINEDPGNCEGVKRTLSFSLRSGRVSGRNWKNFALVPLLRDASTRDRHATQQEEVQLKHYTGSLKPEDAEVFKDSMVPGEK
corneal TRPV1 channels, sequence (O35433 whole entry): as above
human TRPV1 channels, sequence (Q8NER1 whole entry): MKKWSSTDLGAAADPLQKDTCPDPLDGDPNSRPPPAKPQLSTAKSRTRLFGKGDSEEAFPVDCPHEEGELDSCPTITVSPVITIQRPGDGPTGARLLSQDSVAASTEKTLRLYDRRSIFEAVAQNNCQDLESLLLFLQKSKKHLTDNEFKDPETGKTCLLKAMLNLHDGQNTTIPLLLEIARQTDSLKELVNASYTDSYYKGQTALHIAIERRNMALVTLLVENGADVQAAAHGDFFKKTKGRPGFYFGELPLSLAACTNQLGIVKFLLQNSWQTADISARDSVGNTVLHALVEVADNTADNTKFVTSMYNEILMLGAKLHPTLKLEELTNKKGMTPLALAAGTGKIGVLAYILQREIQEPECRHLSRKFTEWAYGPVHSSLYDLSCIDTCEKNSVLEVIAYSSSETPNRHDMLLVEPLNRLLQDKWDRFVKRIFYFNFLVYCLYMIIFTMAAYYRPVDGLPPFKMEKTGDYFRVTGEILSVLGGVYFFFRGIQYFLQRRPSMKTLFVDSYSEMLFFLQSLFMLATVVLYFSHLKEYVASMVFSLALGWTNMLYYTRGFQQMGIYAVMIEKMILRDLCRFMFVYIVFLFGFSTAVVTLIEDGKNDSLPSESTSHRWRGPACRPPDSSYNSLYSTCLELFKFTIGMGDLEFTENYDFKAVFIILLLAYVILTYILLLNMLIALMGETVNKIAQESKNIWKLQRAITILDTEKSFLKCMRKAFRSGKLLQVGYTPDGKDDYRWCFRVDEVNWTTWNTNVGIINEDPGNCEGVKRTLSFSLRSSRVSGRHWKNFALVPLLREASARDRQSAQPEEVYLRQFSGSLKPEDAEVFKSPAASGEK

Regarding `C=C(C)[C@]12C[C@@H](C)[C@@]34O[C@](Cc5ccccc5)(O[C@@H]1[C@@H]3C=C(COC(=O)Cc1cc(I)c(O)c(OC)c1)C[C@]1(O)C(=O)C(C)=C[C@@H]41)O2` [5′‐I‐RTX, 5′‐iodo‐resiniferatoxin], the “effect on deep body temperature (T b)” value in series [1] is recorded as “cause hypothermia”. In the series on TRPV1 [2], the “TRPV1 agonistic or capsaicin‐potentiating activity” value is listed as “partial agonists”.

For `O=C(/C=C/c1ccc(C(F)(F)F)nc1N1CCCCC1)Nc1cccc2c1CC(O)CC2` (centres unmarked) [AMG0347], the “effect on deep T b in rats” value with rats [3] is “increase deep T b in rats”.

`FC(F)(F)c1ccc(-c2cc(Nc3ccc4ncsc4c3)ncn2)c(NCC2CCCCC2)c1` [AMG7905]: the “effect on ^45Ca^2+ influx in the proton activation mode” value at rat TRPV1 channels [4] was “concentration‐dependent potentiation”. Besides, the “biggest intertreatment difference in T b (hypothermia vs vehicle)” value in the series with Trpv1 ^+/+ mice [5] came to 7.8 °C. The entries for the “effect on T b” value with Trpv1 ^−/− mice [6] and in the series with Trpv1 ^−/− mice [8] were “did not cause hypothermia” and “neither A‐1165901 nor AMG7905 had any effect on T b”, respectively. For the same compound, the “drop in T b compared to vehicle” value in the series with Trpv1 ^+/+ mice [7] is > 2 °C. The “effect on deep body temperature (T b)” value in series [1] is reported as “cause hypothermia”. Further, in the series with TRPV1 [2], the “TRPV1 agonistic or capsaicin‐potentiating activity” value is on record as “showed no TRPV1 agonistic or capsaicin‐potentiating activity”. Moreover, in the series with TRPV1 [9], the “effect on TRPV1 activation by protons in vitro” value is recorded as “potentiated TRPV1 activation by protons in vitro”.

Turning to `O=C(/C=C/c1ccc(C(F)(F)F)cc1N1CCCCC1)Nc1cccc2c1C[C@H](O)C2` [AMG8562, (R, E)‐N‐(2‐hydroxy‐2,3‐dihydro‐1H‐inden‐4‐yl)‐3‐(2‐(piperidin‐1‐yl)‐4‐(trifluoromethyl)phenyl)‐acrylamide], the “effect on deep body temperature (T b)” value in [1] is on record as “cause hypothermia”. Also, the “TRPV1 agonistic or capsaicin‐potentiating activity” value in the series on TRPV1 [2] was “showed no TRPV1 agonistic or capsaicin‐potentiating activity”. Also, the “effect on TRPV1 activation by protons in vitro” value with TRPV1 [9] is “potentiated TRPV1 activation by protons in vitro”.

`CC(=O)Nc1nc2c(Oc3cc(-c4ccc(C(F)(F)F)cc4)ncn3)cccc2s1` [AMG 517]: the “effect on deep T b in rats” value in the series on rats [3] is recorded as “increase deep T b in rats”.

Take `O=C(NCc1ccc(C(F)(F)F)cc1)Nc1cccc2cnccc12` [A‐425619, 1‐isoquinolin‐5‐yl‐3‐(4‐trifluoromethyl‐benzyl)‐urea]: in series [1], the “effect on deep body temperature (T b)” value is reported as “cause hypothermia”. The “TRPV1 agonistic or capsaicin‐potentiating activity” value in the series with TRPV1 [2] was “showed no TRPV1 agonistic or capsaicin‐potentiating activity”.

As to `Cc1ccc(N2c3cccc(C(=O)Nc4ccc(OCC(F)(F)F)nc4)c3OC[C@@H]2CO)nc1` [JTS‐653, (3S)‐3‐(hydroxymethyl)‐4‐(5‐methylpyridin‐2‐yl)‐N‐[6‐(2,2,2‐trifluoroethoxy)pyridin‐3‐yl]‐3,4‐dihydro‐2H‐benzo[b][1,4]oxazine‐8‐carboxamide], the “effect on T b in rats” value in the series with rats [3] is reported as “cause hyperthermia in rats”. Also, the “effect on proton‐induced activation of TRPV1” value at rat TRPV1 channels [10] and on human TRPV1 channels was “potently block proton‐induced activation” each time.

On to `CC(C)(C)c1ccc(CNC(=S)NCc2ccc(NS(C)(=O)=O)c(F)c2)cc1` [JYL1421], for which the “effect on deep body temperature (T b)” value in series [1] is listed as “cause hypothermia”. In the series on TRPV1 [2], the “TRPV1 agonistic or capsaicin‐potentiating activity” value was “showed no TRPV1 agonistic or capsaicin‐potentiating activity”.

For the compound `C=C(C)[C@]12C[C@@H](C)[C@@]34O[C@](Cc5ccccc5)(O[C@@H]1[C@@H]3C=C(COC(=O)Cc1ccc(O)c(OC)c1)C[C@]1(O)C(=O)C(C)=C[C@@H]41)O2` [RTX, resiniferatoxin], the “eye‐wiping response to topical RTX in desensitized vs sham‐desensitized rats” value on corneal TRPV1 channels is recorded as “no meaningful difference”.

Consider `O=C(Nc1ccc(C(F)(F)F)cn1)N1CC=C(c2ncc([C@H](O)CO)cc2Cl)CC1` [V116517, 4‐[3‐chloro‐5‐[(1S)‐1,2‐dihydroxyethyl]‐2‐pyridyl]‐N‐[5‐(trifluoromethyl)‐2‐pyridyl]‐3,6‐dihydro‐2H‐pyridine‐1‐carboxamide], for which the “effect on T b in rats” value in the series on rats [3] is listed as “causing hyperthermia in rats”. In the series on TRPV1 [9], the “effect on TRPV1 activation by protons” value is on record as “potently blocking TRPV1 activation by protons”. For the same compound, the “effect on T b in humans” value in the series on humans is given as “caused no hyperthermia”.

With `Oc1cc2c(cc1O)CN(C(=S)NCCc1ccc(Cl)cc1)CCC2` [capsazepine], the “effect on T b in rats” value with rats [3] is “does not affect T b in rats”. The “effect on proton activation of TRPV1” value on rat TRPV1 channels [10] is given as “no allosteric effect on proton activation”. The “efficacy in pain models” value in the series on rats [11] is given as “efficacious”.
